Test results published in ChEMBL document CHEMBL3120072, “Alkynyl-coumarinyl ethers as MAO-B inhibitors” (Bioorg Med Chem, 2014).

Experiments:
[1] = biological target: T1, Amine oxidase [flavin-containing] A (Homo sapiens, UniProt P21397); assay: Inhibition of human recombinant MAO-A expressed in baculovirus infected insect cells assessed as hydrogen peroxide production using p-tyramine as substrate incubated for 30 mins prior to substrate addition measured for 45 mins by Amplex Red monoamine oxidase assay
T1 sequence (P21397 whole entry): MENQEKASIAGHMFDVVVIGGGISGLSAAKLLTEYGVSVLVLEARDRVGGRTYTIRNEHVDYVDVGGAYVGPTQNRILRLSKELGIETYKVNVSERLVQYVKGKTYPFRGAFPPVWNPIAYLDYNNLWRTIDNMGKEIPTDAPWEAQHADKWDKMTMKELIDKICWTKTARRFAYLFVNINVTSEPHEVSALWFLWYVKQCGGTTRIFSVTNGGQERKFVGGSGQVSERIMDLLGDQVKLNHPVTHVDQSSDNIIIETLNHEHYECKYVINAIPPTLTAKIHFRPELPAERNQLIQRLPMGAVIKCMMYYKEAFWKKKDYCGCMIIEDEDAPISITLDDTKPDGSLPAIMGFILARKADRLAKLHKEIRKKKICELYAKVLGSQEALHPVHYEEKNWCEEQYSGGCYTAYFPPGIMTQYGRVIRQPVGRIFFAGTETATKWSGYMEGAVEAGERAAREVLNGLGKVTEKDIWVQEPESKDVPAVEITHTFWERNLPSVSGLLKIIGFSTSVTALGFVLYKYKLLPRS
Outline: (§1)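 Human recombinant enzyme in 50 mM sodium phosphate pH 7.4. Test compound in DMSO preincubated with enzyme for 30 min at room temperature. Reaction started with p-tyramine (final 150 µM) plus Amplex Red/HRP and kept in the dark. Resorufin fluorescence (ex 544, em 590 nm) read over 45 min. IC50 values from three experiments.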

[2] = biological target: T2, Amine oxidase [flavin-containing] B (Homo sapiens, UniProt P27338); assay: Inhibition of human recombinant MAO-B expressed in baculovirus infected insect cells assessed as hydrogen peroxide production using p-tyramine as substrate incubated for 30 mins prior to substrate addition measured for 45 mins by Amplex Red monoamine oxidase assay; outline: as §1
T2 sequence (P27338 whole entry): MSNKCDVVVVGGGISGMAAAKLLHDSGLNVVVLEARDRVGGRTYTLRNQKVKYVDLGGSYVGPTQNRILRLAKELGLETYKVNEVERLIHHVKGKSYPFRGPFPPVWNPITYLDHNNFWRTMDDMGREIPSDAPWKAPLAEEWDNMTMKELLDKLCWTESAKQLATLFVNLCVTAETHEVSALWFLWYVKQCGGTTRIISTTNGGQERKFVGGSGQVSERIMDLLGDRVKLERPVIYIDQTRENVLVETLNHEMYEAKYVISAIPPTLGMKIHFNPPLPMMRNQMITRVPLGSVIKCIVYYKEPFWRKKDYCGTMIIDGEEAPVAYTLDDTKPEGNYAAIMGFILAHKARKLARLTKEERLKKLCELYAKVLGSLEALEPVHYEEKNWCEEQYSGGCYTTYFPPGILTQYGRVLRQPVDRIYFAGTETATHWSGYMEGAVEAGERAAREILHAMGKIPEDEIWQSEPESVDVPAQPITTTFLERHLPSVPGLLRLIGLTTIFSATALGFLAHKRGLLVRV

Homo sapiens = organism: Homo sapiens; assay: Selectivity ratio of IC50 for human recombinant MAO-A to IC50 for human recombinant MAO-B
Outline: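 Ratio calculated as IC50 (MAO-A) divided by IC50 (MAO-B), from Amplex Red assays with p-tyramine on human recombinant enzymes.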

[3] = Lipophilicity, log D of the compound at pH 7.4 by HPLC analysis; format: physicochemical; conditions: buffer
Outline: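 Retention-based HPLC on a C18 column at 40 °C and 0.8 mL/min. Linear gradient with 10 mM ammonium acetate. UV read at 254 nm. Atenolol, metoprolol, diltiazem, labetalol and triphenylene used as references. Compounds injected from DMSO solutions (0.5 mg/mL) in duplicate.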

[4] = biological target: T2, Amine oxidase [flavin-containing] B; assay: Reversible inhibition of human MAO-B using p-tyramine as substrate at IC80 incubated for 1 hr prior to increasing substrate concentration measured for 5 hrs by fluorescence analysis
Outline: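 Human MAO-B preincubated 1 h with inhibitor at about its IC80. Reaction started with p-tyramine (10 µM). After 22 min, substrate raised to a final 1 mM. Recovery of activity followed by fluorescence over 5 h.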

| SMILES | IC50 [1] [nM] | IC50 [2] [nM] | Ratio IC50 (Homo sapiens) | logD [3] | inhibition (INH) [4] |
| --- | --- | --- | --- | --- | --- |
| C#CCCCOc1ccc2cc(C(=O)Nc3ccc(F)cc3)c(=O)oc2c1 | > 10000 | > 10000 |  |  |  |
| C#CCCCCOc1ccc2oc(=O)c(NC(C)=O)cc2c1 | > 10000 | 24.7 | > 400 | 2.4 |  |
| COC(=O)c1cc2ccc(OCc3cccc(F)c3)cc2oc1=O | 77.2 | 0.588 | 130 | 3.2 |  |
| COC(=O)c1cc2ccc(OCCc3ccc(Cl)cc3)cc2oc1=O | 74.8 | 1.41 | 53 | 3.9 |  |
| C#CCCCCOc1ccc2oc(=O)c(C(=O)c3ccc(OC)cc3)cc2c1 | > 10000 | > 10000 |  |  |  |
| C#CCCCOc1ccc2cc(C(=O)N3CCN(C(=O)OC(C)(C)C)CC3)c(=O)oc2c1 | > 10000 | 10000 |  |  |  |
| C#CCCCOc1ccc2cc(C(=O)O)c(=O)oc2c1 | > 10000 | > 10000 |  |  |  |
| C#CCCCCOc1ccc2ccc(=O)oc2c1 | 367 | 2.62 | 140 |  |  |
| COC(=O)c1cc2cc(OCCc3ccc(Cl)cc3)ccc2oc1=O | > 10000 | 120 | > 83 |  |  |
| COC(=O)c1cc2cc(OC/C=C(\C)CCC=C(C)C)ccc2oc1=O | > 10000 | 325 | > 31 |  |  |
| COC(=O)c1cc2ccc(OC/C=C(\C)CCC=C(C)C)cc2oc1=O | 10000 | 78.9 | 130 |  |  |
| C#CCCCOc1ccc2cc(C(=O)OC)c(=O)oc2c1 | 953 | 82.4 | 12 |  |  |
| CCCCCCOc1ccc2cc(C(=O)OC)c(=O)oc2c1 | 66.1 | 0.875 | 75 | 4.2 |  |
| C#CCCCCOc1ccc2cc(-c3ccc(OC)cc3)c(=O)oc2c1 | > 10000 | 2.96 | > 3400 | 4.3 | Active |
| C#CCCCCOc1ccc2cc(C(=O)c3ccc(OC)cc3)c(=O)oc2c1 | > 10000 | 67.1 | > 150 | 3.5 |  |
| C#CCCCOc1ccc2oc(=O)c(C(=O)OC)cc2c1 | > 10000 | 1440 | > 7 |  |  |
| C#CCCCCOc1ccc2oc(=O)c(C(=O)OC)cc2c1 | > 10000 | 123 | > 81 |  |  |

| SMILES | IC50 [1] [nM] | IC50 [2] [nM] | Ratio IC50 (Homo sapiens) | logD [3] | inhibition (INH) [4] |
| --- | --- | --- | --- | --- | --- |
| C#CCCCCOc1ccc2cc(NC(C)=O)c(=O)oc2c1 | 66.8 | 41.7 | 2 |  |  |
| C#CCCCOc1cccc2cc(C(=O)OC)c(=O)oc12 | > 10000 | > 10000 |  |  |  |
| C#CCCCOc1ccc2cc(NC(C)=O)c(=O)oc2c1 | 930 | 43.6 | 21 |  |  |
| C#CCCCCOc1ccc2cc(C(=O)OC)c(=O)oc2c1 | 9.64 | 1.41 | 7 | 2.5 | Active |
| C#CCCCCOc1ccc2c(c1)NC(=O)CC2 | > 10000 | 52.6 | > 190 | 1.6 |  |
| C#CCCCOc1ccc2ccc(=O)oc2c1 | 3520 | 91.8 | 38 |  |  |
| COC(=O)c1cc2cc(OCc3cccc(Cl)c3)ccc2oc1=O | > 10000 | 31.5 | > 320 |  |  |
| C#CCNCCOc1ccc2cc(C(=O)OC)c(=O)oc2c1 | 2680 | 377 | 7 | 0.5 |  |
| C#CCNCCOc1ccc2ccc(=O)oc2c1 | 10000 | 852 | 12 |  |  |
| C#CCCCOc1ccc2c(C)cc(=O)oc2c1 | 553 | 18.2 | 30 |  |  |
| C#CCOc1ccc2cc(C(=O)OC)c(=O)oc2c1 | 1570 | 1790 | 1 |  |  |
| C#CCCOc1ccc2cc(C(=O)OC)c(=O)oc2c1 | 818 | 258 | 3 |  |  |
| C#CCCCOc1ccc2cc(C(=O)c3ccc(OC)cc3)c(=O)oc2c1 | > 10000 | 535 | > 19 | 3.1 |  |
| CC(=O)Nc1cc2ccc(OCc3cccc(Cl)c3)cc2oc1=O | 62.7 | 13.5 | 5 |  |  |
| C[C@H](NCc1ccc(OCc2cccc(F)c2)cc1)C(N)=O [SAFINAMIDE] |  |  |  |  | Active |
| C#CCCCCOc1ccc2c(C)cc(=O)oc2c1 | 59.9 | 0.77 | 78 |  |  |
